These results are taken from ChEMBL document CHEMBL1153506, “Design, synthesis, and discovery of novel non-peptide inhibitor of Caspase-3 using ligand based and structure based virtual screening approach” (Bioorg Med Chem, 2009).

The target of one assay is T1, Caspase-3 (Homo sapiens, UniProt P42574).
T1 sequence (P42574 whole entry): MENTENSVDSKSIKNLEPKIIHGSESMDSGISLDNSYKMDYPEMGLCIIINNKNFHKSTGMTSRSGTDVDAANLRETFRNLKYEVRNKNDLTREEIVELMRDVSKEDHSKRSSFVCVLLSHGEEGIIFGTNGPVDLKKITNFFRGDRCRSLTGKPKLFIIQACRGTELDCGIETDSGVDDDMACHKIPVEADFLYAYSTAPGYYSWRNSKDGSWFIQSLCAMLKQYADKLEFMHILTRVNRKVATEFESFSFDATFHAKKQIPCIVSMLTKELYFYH
As to the kind of experiment: Inhibition of caspase 3 in human SK-N-SH cells assessed as accumulation of fluorogenic 7-amino-4-methyl coumarin by fluorometric assay. It is filed as cell-based.

In assay [1] the test system is SK-N-SH. Briefly: Induction of apoptosis in human SK-N-SH cells at 0.5 to 5 uM by fluorescence assay. Type of assay: functional, cell-based. In a few lines:
(§1)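 Human SK-N-SH neuroblastoma cells exposed to the test agent at 0.5–5 µM. Apoptosis was read as caspase-3 activity by fluorescence intensity, scanned around 420–430 nm. Values are slopes averaged from 5 experiments, each run in duplicate.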

Assay [2] relates to SK-N-SH. Briefly: Induction of apoptosis in human SK-N-SH cells assessed as caspase 3 activity at 1 uM by fluorescence assay. It is filed as functional, cell-based. In a few lines:
as §1

Assay [3] relates to SK-N-SH. Briefly: Induction of apoptosis in human SK-N-SH cells assessed as caspase 3 activity at 5 uM by fluorescence assay. It is filed as functional, cell-based. The gist of the method: as §1
Another assay deals with T2, Caspase-7 (Homo sapiens) (UniProt P55210).
T2 sequence (whole entry): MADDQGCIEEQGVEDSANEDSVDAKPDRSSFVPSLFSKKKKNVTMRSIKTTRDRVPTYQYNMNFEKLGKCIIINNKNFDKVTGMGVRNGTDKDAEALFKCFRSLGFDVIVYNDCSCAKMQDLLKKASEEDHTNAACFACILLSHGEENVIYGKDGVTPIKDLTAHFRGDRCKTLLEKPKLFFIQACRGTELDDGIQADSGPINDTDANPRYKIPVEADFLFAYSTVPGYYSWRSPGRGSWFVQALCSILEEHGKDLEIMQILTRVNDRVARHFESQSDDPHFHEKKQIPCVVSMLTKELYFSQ
Briefly: Inhibition of caspase 7 in human SK-N-SH cells assessed as accumulation of fluorogenic 7-amino-4-methyl coumarin by fluorometric assay. It is filed as cell-based.

In assay [4] the target is T3, Caspase-3 (Homo sapiens) (UniProt P42574).
T3 sequence (whole entry): T1 sequence (P42574 whole entry)
As to the kind of experiment: Inhibition of caspase 3 in human SK-N-SH cells assessed as accumulation of fluorogenic 7-amino-4-methyl coumarin at 50 uM by fluorometric assay. Type of assay: cell-based. In a few lines:
(§2)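 Kit-based caspase-3 cleavage assay, using doxorubicin-induced apoptotic SK-N-SH cell extracts as the caspase source. The inhibitor was dissolved in DMSO and serially diluted to working concentrations, and a standard inhibitor served as control. Fluorescence was recorded across 420–460 nm, and decreases in intensity were expressed relative to apoptotic control extracts.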

The target in assay [5] is T3, Caspase-3 (Homo sapiens). As to the kind of experiment: Inhibition of caspase 3 in human SK-N-SH cells assessed as accumulation of fluorogenic 7-amino-4-methyl coumarin at 1 mM by fluorometric assay. It is filed as cell-based. In a few lines:
as §2

The test system of assay [6] is SK-N-SH. Briefly: Inhibition of apoptosis in human SK-N-SH cells assessed as maximum fluorescence intensity at 440 nm treated at 0.5 uM by fluorescence assay. It is filed as functional, cell-based. The gist of the method:
as §2

The target in assay [7] is T3, Caspase-3 (Homo sapiens). As to the kind of experiment: Inhibition of caspase 3 in human SK-N-SH cells assessed as accumulation of fluorogenic 7-amino-4-methyl coumarin at 10 uM by fluorometric assay. Type of assay: cell-based. In a few lines:
as §2

Assay [8] deals with T3, Caspase-3 (Homo sapiens). Briefly: Inhibition of caspase 3 in human SK-N-SH cells assessed as accumulation of fluorogenic 7-amino-4-methyl coumarin at 5 mM by fluorometric assay. Type of assay: cell-based. The gist of the method:
as §2

Assay [9] concerns the target T3, Caspase-3 (Homo sapiens). As to the kind of experiment: Inhibition of caspase 3 in human SK-N-SH cells assessed as accumulation of fluorogenic 7-amino-4-methyl coumarin at 100 uM by fluorometric assay. Type of assay: cell-based. The gist of the method:
as §2

Assay [10] has as its target T3, Caspase-3 (Homo sapiens). As to the kind of experiment: Inhibition of caspase 3 in human SK-N-SH cells assessed as accumulation of fluorogenic 7-amino-4-methyl coumarin at 0.5 uM by fluorometric assay. Type of assay: cell-based. In a few lines: as §2
The target of assay [11] is T3, Caspase-3 (Homo sapiens). As to the kind of experiment: Inhibition of caspase 3 in human SK-N-SH cells assessed as decrease in fluorescence intensity-associated with accumulation of fluorogenic 7-amino-4-methyl coumarin at 5 mM by fluorometric assay relative to control. Also noted: scale not given: the % may be the effect or the level left. It is filed as cell-based. The gist of the method: as §2

Calls of active or inactive are those of the source. The rule behind the calls is not given here.

One may read the IC50 as the concentration that gives 50% inhibition.

With `O=C1Nc2ccc(S(=O)(=O)N3CCCC3CNc3ccccc3)cc2C1=O` (centres undefined), the half-maximal inhibitory concentration (IC50) on Caspase-3 stood at 31 nM.

As for `COc1cccc2c1C(=O)c1c(O)c3c(c(O)c1C2=O)C[C@@](O)(C(=O)CO)C[C@@H]3O[C@H]1C[C@H](N)[C@H](O)[C@H](C)O1`, the outcome with SK-N-SH [1], in the assay on SK-N-SH [2] and in the assay on SK-N-SH [3] was Active.

On to `O=C(NCCCN1CCN(Cc2c(F)cccc2Cl)CC1)c1ccc(Cl)c(Cl)c1`, for which the outcome at Caspase-7 (Homo sapiens), on Caspase-3 (Homo sapiens) [4], on Caspase-3 (Homo sapiens) [7], in the assay with SK-N-SH [3] and on Caspase-3 (Homo sapiens) [9] was inactive. Moreover, the result at Caspase-3 (Homo sapiens) [5], with SK-N-SH [6], at Caspase-3 (Homo sapiens) [8] and at Caspase-3 (Homo sapiens) [10] was Active. On Caspase-3 (Homo sapiens) [11], the Activity stood at 50%.
